# Source: PubChem
# The list is not random: actives were taken first. Their share in the collection is about 2%.
# LMPTP inh – LMPTP (human) inhibition; P24666; inhibition, % at 20 µM; recombinant LMPTP-A, OMFP fluorogenic substrate, fluorescence intensity; actives 0.22% (n = 360,000); AID 651560;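 active = compounds that cut the enzyme signal by at least half of the control window in the single-dose screen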;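 also: plate controls were DMSO wells with enzyme plus substrate for no effect and substrate without enzyme for full effect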
#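 Assay system: LMPTP-A, protein tyrosine phosphatase of low molecular weight / Medium: pH 6.0 Bis-Tris buffer with DTT and Triton X-100 / Schedule: 50 min enzyme reaction at room temperature, protected from light / Measured by: endpoint fluorescence intensity from OMFP dephosphorylation / Read-out basis: % inhibition relative to no-enzyme and uninhibited control wells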
# CSN deneddyl inh – inhibitors of human CSN-mediated cullin deneddylation; Q92905; Purified CSN, SCF-Nedd8-OG deneddylation, fluorescence polarization; inhibition, % at 12.5 µM; actives 0.38% (n = 360,000); AID 651999;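 active = pattern-corrected inhibition above about 35%, with an unprinted fluorescence ratio check between 0.5 and 1.5, limit read from the data, passing the limit was not always enough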;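 also: 0% = enzyme with substrate and 100% = substrate without enzyme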
# Target sequence (Q92905 whole entry, looked up, one chain of several): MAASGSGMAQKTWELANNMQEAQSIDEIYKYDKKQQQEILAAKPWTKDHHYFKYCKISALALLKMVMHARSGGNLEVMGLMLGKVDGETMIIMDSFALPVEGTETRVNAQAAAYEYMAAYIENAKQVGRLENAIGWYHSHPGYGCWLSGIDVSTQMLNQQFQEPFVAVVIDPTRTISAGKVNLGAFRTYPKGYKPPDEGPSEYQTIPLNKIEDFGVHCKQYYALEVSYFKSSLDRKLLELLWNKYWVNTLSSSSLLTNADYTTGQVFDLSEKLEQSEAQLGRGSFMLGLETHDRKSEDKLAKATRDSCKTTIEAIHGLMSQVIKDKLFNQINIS
#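 Test system: purified human Csn5 enzyme expressed in HEK293T cells. Amount: 0.24 nM enzyme. Reagent: SCFSkp2-Nedd8OG substrate at 10 nM final. Schedule: 90 min incubation of compound, enzyme and substrate at room temperature. Detection: fluorescence polarization. Read-out: % inhibition of substrate cleavage by Csn5.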
# STEP inh – STEP (human) phosphatase inhibition; inhibition, % at 20 µM; recombinant STEP, OMFP fluorogenic substrate, fluorescence; P54829; actives 0.25% (n = 360,000); AID 588621;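 active = inhibition at 20 µM, scaled per plate between control wells, above about 37%, limit read from the data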;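 also: 0% = DMSO with enzyme and substrate and 100% = substrate only without enzyme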
#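 System: isolated STEP enzyme; schedule: 20 min enzyme reaction at room temperature, protected from light; medium: Bis-Tris buffer pH 6.0, 2.5 mM DTT, 0.005% Tween 20; signal: fluorescence, 480/540 nm; dosing: single compound dose of 20 µM, 1% DMSO final; also added: OMFP substrate, 25 µM final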
# DNMT1 inh – inhibitors of human DNMT1; P26358; DNMT1 molecular beacon, Hinp1I cleavage, fluorescence; inhibition (reported as % activation of signal), % at 10 µM; actives 0.83% (n = 360,000); AID 588458; in the data active = inhibition above about 50%
# SUMO1-SIM PPI – SUMO1-SIM interaction modulation | inhibition, % at 20 µM | actives 0.33% (n = 360,000) | SUMO1 binding to a labelled peptide, TR-FRET, 1 h; in the data active = inhibition above about 37%
# Target sequence (P63165 whole entry, looked up): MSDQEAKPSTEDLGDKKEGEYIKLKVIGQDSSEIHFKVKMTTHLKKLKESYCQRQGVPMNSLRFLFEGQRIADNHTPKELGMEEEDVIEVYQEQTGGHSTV
# Scp-1 inhibitor – blocks human Scp-1 phosphatase activity. actives 0.88% (n = 340,000). inhibition, % at 20 µM. Q9GZU7. AID 493091. Recombinant Scp1, phosphopeptide, malachite green phosphate absorbance;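 active = inhibition above about 50% at 20 µM, limit read from the data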;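 also: plate controls were DMSO wells with enzyme for no effect and wells lacking enzyme for full effect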
# Target sequence (Q9GZU7 76-261 limits assumed): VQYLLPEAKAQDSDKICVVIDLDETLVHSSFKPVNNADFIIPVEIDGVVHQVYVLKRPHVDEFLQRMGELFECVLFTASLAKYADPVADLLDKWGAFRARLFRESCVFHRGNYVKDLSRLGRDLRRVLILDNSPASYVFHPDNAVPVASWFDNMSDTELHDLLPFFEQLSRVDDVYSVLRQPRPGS
#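 Test system: SCP-1 phosphatase catalytic domain, residues 76-261 | Compound dosing: One concentration, 20 µM, with 1.0% DMSO | Schedule: 45 min room-temperature reaction, 5 min colour, 30 min stabiliser | Detection: Absorbance at 630 nm | Read-out basis: % inhibition of SCP-1 phosphate liberation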
# Scp-1 conf – confirmation of human Scp-1 phosphatase inhibitors; actives 61% (n = 2,500); AID 540281; shares compounds with Scp-1 inhibitor; recombinant SCP-1 catalytic domain, phosphate release, malachite green absorbance; inhibition, % at 20 µM;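 also: plate controls were DMSO with enzyme for no effect and buffer wells lacking enzyme for full effect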
# Scp-1 MG ctr – colorimetric interference in Scp-1 counter-screen | shares compounds with Scp-1 inhibitor | Colorimetric interference counterscreen, malachite green absorbance 630 nm | apparent inhibition (interference), % at 20 µM | 2,500 tested, under 10 active | AID 540313;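 also: compounds added after enzyme reaction finished so only phosphate colour detection is probed; plate controls were DMSO wells with completed Scp-1 reaction for no effect and substrate wells lacking enzyme for full effect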
# Scp1 DSF – Scp-1 (human) binding by thermal shift; actives 25% (n = 1,500); thermal shift relative to vanadate control, % at 40 µM; Recombinant SCP1, Sypro Orange thermal shift Tm; shares compounds with Scp-1 inhibitor;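 active = substances whose mean melting-temperature shift, as a percentage of the reference inhibitor's shift, reaches about 5.3%, limit read from the data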;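 also: 0% = Tm of DMSO wells and 100% = Tm with sodium orthovanadate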
# Beacon interf DR – shows spectral interference in the DNMT1 beacon assay; shares compounds with DNMT1 inh; IC50, µM; molecular beacon fluorescence, spectral interference counter-screen; 200 tested, under 10 active; call rule not given here
# DNMT1 confirm – confirmation of human DNMT1 inhibitors. shares compounds with DNMT1 inh. DNMT1 molecular beacon HinP1I cleavage, fluorescence. inhibition, % at 10 µM. AID 602385. actives 8% (n = 2,300);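 active = average inhibition of at least 30% in the single-concentration confirmation test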
# Beacon interf – shows spectral interference in the DNMT1 beacon assay; actives 1% (n = 2,300); activation (fluorescence interference), % at 10 µM; shares compounds with DNMT1 inh; DNMT1 molecular beacon spectral interference counterscreen, fluorescence 485/520;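 active = activation of at least 30% at 10 µM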;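 also: DNMT1 catalytic domain with a HinP1I cleavage step and a FAM/dabcyl DNA beacon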
# Active calls of the source: *; . = no result shown.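 The calls were made as follows, unless noted: active = inhibition of at least 30% at 20 µM; inactive = the rest.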
SMILES,LMPTP inh,CSN deneddyl inh,STEP inh,DNMT1 inh,SUMO1-SIM PPI,Scp-1 inhibitor,Scp-1 conf,Scp-1 MG ctr,Scp1 DSF,DNMT1 confirm,Beacon interf,others
CSc1nc(N(C)C)nc(N2CC(=O)N(CCNS(=O)(=O)c3ccc(C)cc3)C2=N)n1,-1,1,-3,7,1,-5,.,.,.,.,.,
COc1ccc(-c2c(-c3cc(OC)cc(OC)c3)n(C)c3ccc(-c4ccc(OC)nc4)cc23)cc1,2,0,-1,3,6,5,.,.,.,.,.,
COc1ccc(CNC(=O)C2CCN(c3nc(-c4ccccc4)nc4c3CCC4)CC2)cc1,20,-1,-1,-4,1,4,.,.,.,.,.,
O=C(CCS(=O)(=O)c1ccc(Br)cc1)NCCC1=CCCCC1,0,2,7,65*,1,63*,72*,-10,-22,6,1,
O=C1NC(=S)NC1=Cc1ccco1,14,19,9,53*,8,59*,54*,-4,2,5,2,
O=C(Cc1coc2cc3c(cc12)CCC3)OCc1cc(=O)n2c(n1)sc1ccccc12,9,11,2,85*,6,63*,51*,-30,6.3*,1,2,
O=C(CNC(=O)c1cccc(OC(F)F)c1)OCc1cc(=O)n2cc(Br)ccc2n1,11,17,0,108*,-19,61*,58*,-10,3,3,6,
C=C(C)COC(=O)c1ccccc1C(=O)OCC1(C)CO1 (stereo not drawn),-1,-1,-1,5,-1,-5,.,.,.,.,.,
Cc1cc[n+](-c2nc3ccccc3nc2C(=C=[N-])C#N)cc1,1,35,-2,-11,-17,-2,.,.,.,.,.,
O=C1NN(c2ccccc2)C(=O)/C1=C/c1ccc(-c2ccc(Cl)c(C(=O)O)c2)o1,9,28,18,85*,20,70*,62*,-8,14*,12,0,
COC(=O)c1c(NC(=O)COC(=O)CCc2ccc(S(=O)(=O)N3CCOCC3)cc2)sc2c1CCC2,1,2,-5,0,3,8,.,.,.,.,.,
COc1ccc(N2Cc3cccc(C(=O)N4CCN(C(=O)c5ccco5)CC4)c3C2=O)cc1,10,30,3,80*,9,92*,60*,-18,3,29,-2,Beacon interf DR=>99
C#CCOCCOCCOCCNc1nc(N2CCN(C(=O)CCCCCCCCCCNC(=O)[C@H]([C@@H](C)CC)n3cc(CCCCCN)nn3)CC2)nc(N2CCN(C(=O)CCCCCCCCCCNC(=O)[C@H](CO)n3cc(CCCCCN)nn3)CC2)n1,-1,6,4,-65,-139,23,.,.,.,.,.,
CCN1CCN(C(=S)c2ccc(OCC(=O)Nc3ccc(OC)cc3)cc2)CC1,0,-1,7,2,1,-2,.,.,.,.,.,
CC1(OC(=O)c2ccc(Cl)nc2)C(=O)C=C2C=C3CCCN3C=C2C1=O (stereo not drawn),4,34,10,66*,15,65*,16,-12,.,6,4,
O=C(CSc1n[nH]c(-c2ccccc2)n1)NC(=O)NCc1ccco1,17,30,6,65*,14,68*,55*,-11,1,2,1,
O=C(c1coc(=O)c(Br)c1)N1CCOCC1,13,18,38,74*,-6,68*,60*,-12,-17,0,0,
O=C(O)c1cccc(-n2cccc2/C=N/O)c1,5,30,11,105*,-1,77*,65*,-8,-13,3,1,
CCC(C(=O)OCC(=O)N(CC)c1c(N)n(Cc2ccccc2)c(=O)[nH]c1=O)c1ccccc1 (stereo not drawn),-1,-6,-3,-1,-4,-3,.,.,.,.,.,
COc1cc(S(=O)(=O)N2CCN(C(=O)c3cccs3)CC2)ccc1NC(C)=O,0,4,-3,2,-2,.,.,.,.,.,.,
CCn1c(C)[n+](CCOC(C)=O)c2cc(Cl)c(Cl)cc21,-2,-1,1,1,3,-1,.,.,.,.,.,
CCc1ccc(NC(=O)Cn2cnc3c(=O)n(C)c(=O)n(C)c32)cc1,-1,-1,0,-1,3,28,.,.,.,.,.,
CC1=NN(c2ccc(Cl)c(C(=O)O)c2)C(=O)C1,8,8,9,68*,41*,75*,53*,-8,9.5*,8,1,
COc1ccc(CC(=O)N[C@@H]2c3ccccc3CC[C@H]2OCc2ccccc2)cc1,-1,0,1,-4,4,-4,.,.,.,.,.,
O=CC(O)C1OC(=O)C(O)C1O (stereo not drawn),6,18,10,90*,11,64*,43*,-9,-15,44*,4,Beacon interf DR=>99
SMILES,LMPTP inh,CSN deneddyl inh,STEP inh,DNMT1 inh,SUMO1-SIM PPI,Scp-1 inhibitor,Scp-1 conf,Scp-1 MG ctr,Scp1 DSF,DNMT1 confirm,Beacon interf,others
NC(=S)n1[nH]c(-c2ccc([N+](=O)[O-])cc2)c(N=Nc2ccccc2[N+](=O)[O-])c1=O,10,-6,7,85*,5,63*,38*,-19,10*,-2,-8,
CCN(CC)c1ccc(NC(=O)CCS(=O)(=O)c2ccc(Br)cc2)c(C)c1,-1,10,4,97*,27,82*,49*,-16,-14,42*,4,Beacon interf DR=>99
O=C(CSc1ccccn1)Nc1ccc2c(c1)C(=O)c1ccccc1C2=O,49,0,41*,87*,35,108*,69*,0,7.8*,13,-6,
CC(C)(C)Cc1nnc(NC(=O)Cc2cccs2)s1,21,18,8,56*,3,58*,63*,-21,7.2*,9,1,
Cc1ccc(Cl)cc1N1CCN(C(=O)CN(c2ccccc2)S(=O)(=O)N(C)C)CC1,24,4,23,65*,6,68*,70*,-11,-11,3,1,
CC(C)[C@H](NC(=O)c1ccco1)C(=O)OCc1cc(=O)n2c(n1)sc1ccccc12,21,5,0,84*,11,83*,59*,-14,2,17,-1,
